Experimental data: ChEMBL document CHEMBL3259574, “Environmentally benign synthesis and antimicrobial study of novel chalcogenophosphates” (Bioorg Med Chem Lett, 2014)

Columns and labels:
Staphylococcus aureus = assay: Antimicrobial activity against Staphylococcus aureus MTCC1430 assessed as zone diameter at 100 ug/ml after 24 hrs incubation by agar diffusion as say cup method; type: functional; settings: MTCC1430, 24 h, read-out: DIZ
Outline: (§1)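 Agar cup diffusion on nutrient agar plates. Solidified plates were spread with 0.1% cell suspension (10^6 CFU/mL) of the test organism and held 15 min, then 6 mm wells were cut. Samples at 100 µg/mL in DMSO went into the wells, and plates were incubated 24 h at 30–35 °C. Inhibition zone diameter was measured in mm by digital vernier caliper. Triplicate parallel sets gave mean ± standard deviation, compared by ANOVA with Tukey test (P < 0.01).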

Bacillus subtilis = assay: Antimicrobial activity against Bacillus subtilis MTCC121 assessed as zone diameter at 100 ug/ml after 24 hrs incubation by agar diffusion as say cup method; type: functional; settings: MTCC121, 24 h, read-out: DIZ; outline: as §1
Escherichia coli = assay: Antimicrobial activity against Escherichia coli MTCC1610 assessed as zone diameter at 100 ug/ml after 24 hrs incubation by agar diffusion as say cup method; type: functional; settings: MTCC1610, 24 h, read-out: DIZ; outline: as §1
Candida albicans = assay: Antimicrobial activity against Candida albicans MTCC227 assessed as zone diameter at 100 ug/ml after 24 hrs incubation by agar diffusion as say cup method; type: functional; settings: MTCC227, 24 h, read-out: DIZ; outline: as §1
Pseudomonas aeruginosa = assay: Antimicrobial activity against Pseudomonas aeruginosa MTCC424 assessed as zone diameter at 100 ug/ml after 24 hrs incubation by agar diffusion as say cup method; type: functional; settings: MTCC424, 24 h, read-out: DIZ; outline: as §1
Cicer arietinum [1] = assay: Toxicity in gram seed germination assessed as seedling fresh weight; type: organism-based; settings: in vivo
Vigna mungo = assay: Toxicity in mung seed germination assessed as seedling fresh weight; type: organism-based; settings: in vivo
Pisum sativum [2] = assay: Toxicity in pea seed germination assessed as seedling fresh weight; type: organism-based; settings: lathyrus oleraceus, in vivo
Pisum sativum [3] = assay: Toxicity in pea seed germination assessed as seedling length; type: organism-based; settings: lathyrus oleraceus, in vivo
Cicer arietinum [4] = assay: Toxicity in gram seed germination assessed as seedling length; type: organism-based; settings: in vivo

| Compound | zone of inhibition at 100 µg/mL (Staphylococcus aureus) [mm] | zone of inhibition at 100 µg/mL (Bacillus subtilis) [mm] | zone of inhibition at 100 µg/mL (Escherichia coli) [mm] | zone of inhibition at 100 µg/mL (Candida albicans) [mm] | zone of inhibition at 100 µg/mL (Pseudomonas aeruginosa) [mm] | Activity (Cicer arietinum [1]) | Activity (Vigna mungo) | Activity (Pisum sativum [2]) | Activity (Pisum sativum [3]) | Activity (Cicer arietinum [4]) |
| --- | --- | --- | --- | --- | --- | --- | --- | --- | --- | --- |
| O=P(OCc1ccccc1)(OCc1ccccc1)Sc1ccccc1 | 25.1 | 19.8 | 22.9 | 28.1 | 25.4 | – | – | – | – | – |
| CCOP(=O)(OCC)[Se]c1ccccc1 | 30.2 | 31.6 | 24.3 | 34 | 32.1 | Non-toxic | Non-toxic | Non-toxic | Non-toxic | Non-toxic |
| COP(=O)(OC)[Se]c1ccccc1 | 28.4 | 22.1 | 22.5 | 28.3 | 25.6 | – | – | – | – | – |
| CC(C)OP(=O)(OC(C)C)[Se]c1ccccc1 | 30.5 | 33.1 | 35.1 | 38.6 | 33.4 | Non-toxic | Non-toxic | Non-toxic | Non-toxic | Non-toxic |
| O=C(N[C@H](CO)[C@H](O)c1ccc([N+](=O)[O-])cc1)C(Cl)Cl [CHLORAMPHENICOL] | 30.9 | 33.4 | 35 | – | 33.6 | – | – | – | – | – |
| O=P(OCc1ccccc1)(OCc1ccccc1)[Se]c1ccccc1 | 20.3 | 23.4 | 27.3 | 25.9 | 24.3 | – | – | – | – | – |
| CCOP(=O)(OCC)Sc1ccccc1 | 22.5 | 20.6 | 21 | 26.4 | 23.6 | Non-toxic | Non-toxic | Non-toxic | Non-toxic | Non-toxic |
